According to ChEMBL document CHEMBL4513216, “Probing the Open Global Health Chemical Diversity Library for Multistage-Active Starting Points for Next-Generation Antimalarials” (ACS Infect Dis, 2020):

Assay: Toxicity liver stage against HepG2, at 10uM
Type: cell-based
Design: test concentration 10 uM, cell line HepG2-A16-CD81EGFP
Conditions: human, HepG2-A16-CD81EGFP cells; read-out: INHIBITION
Summary of the method: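 Uninfected HepG2-A16-CD81EGFP cells, 3 × 10^3 per well, 1536-well, plated on prespotted compound at 10 μM final, parasite-free screening media added to match infected plates; puromycin 10 μM positive, DMSO 0.5% negative; run in parallel with 48 h PbLuc assay at 37 °C, 5% CO2; viability by CellTiter-Glo luminescence, normalized to controls.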

SMILES	cytotoxicity at 10 µM
CCN(CC)[C@H]1C[C@@H](Cc2cc(CO)on2)C1(C)C	9.12%
COCCN1CCN(C(=O)C[C@@H]2C[C@@H](C(C)C)[C@H](CC#N)C=C2C)CC1	0.788%
O=C(Nc1cccnc1-n1cc(Br)cn1)C1CCCC1	-33.1%
O=C(N[C@]12CC1CN(C(=O)c1ccco1)C2)c1ccoc1 (some centres not stated)	-1.48%
Cc1ccsc1C(=O)NCC1COCc2c(C)nnn2C1 (configuration not stated)	-3.51%
CN1CCN(Cc2cn3c(n2)CN(C(=O)c2ccco2)CC3)CC1	-4%
O=C(c1cccs1)N1CC[C@H](O)[C@@H]1Cc1ccccc1	-5.99%
Cc1cc(C(=O)N2C[C@@H]3COC[C@]3(c3nnc(C4CC4)o3)C2)on1	-10%
COCC(=O)N1CCCCC1c1nc(N(C)C)ncc1-c1cc(C)no1 (configuration not stated)	5.93%
c1cc(CN2CCCC(c3ccnc4nccn34)C2)ccn1 (configuration not stated)	-3.29%
COCCC(=O)N1C[C@@H](c2ccc(F)c(F)c2)[C@@]2(CCCC(=O)N2)C1	-9.06%
Cc1nc(C2CCN(C(=O)c3cscn3)CC2)c2sccn12	-5.16%
NCc1cn(-c2ccccc2C(=O)NCc2ccccc2Cl)cn1	-9.94%
COCc1cc(O)nc(C2CCCN(Cc3cccc(Cl)c3Cl)C2)n1 (configuration not stated)	-7.47%
COc1ccc2c(c1)CCCC2CC(=O)NCC(C)(C)C(=O)O (configuration not stated)	-1.2%
COc1cc2c(nn1)CCN(Cc1noc(CC(C)C)n1)C2	-1.02%
COCCOc1ncccc1C(=O)N(C)c1ccc(OC)c(OC)c1	-46.7%
N#Cc1cn(CCN2CCc3ccccc3C2)c(=O)[nH]c1=O	4.47%
CN(C)CCn1c(=O)oc2ccc(NC(=O)N3CCCCCC3)cc21	-3.59%
COCCN1CCC(NC(=O)Cn2cc(C)c3ccccc32)CC1	-0.869%
Cc1nn(C)c(Oc2ccccc2)c1CNC1CCOc2ccccc21 (configuration not stated)	4.88%

SMILES	cytotoxicity at 10 µM
COCCCNC(=O)Nc1cccc2c1CCN(S(C)(=O)=O)C2	2.87%
Cc1cc(C)c(CNC(=O)NCC2COc3ccccc3C2)c(=O)[nH]1 (configuration not stated)	8.51%
CC(C)c1noc(CN2CCOCC2C)n1 (configuration not stated)	3.95%
COc1cccc(CNc2cccnc2-n2cccn2)c1OC	1%
COc1cccc(COc2nc(C(C)C)no2)c1	-42.4%
COc1ccccc1CN(Cc1nc(C)no1)C1CC1	2.77%
Cc1noc(C)c1CN1CCCC1c1nnc2ccccn12 (configuration not stated)	-1.73%
CCNC(=O)N1CCc2ccc(NC(=O)C(C)c3ccsc3)cc21 (configuration not stated)	-3.41%
Cc1ccccc1C1(CNc2nnc(C)c(C)c2C#N)CCOCC1	-2.1%
O=C(c1ccncn1)N1C[C@@H]2CN(Cc3cccnc3)CCO[C@@H]2C1	7.61%
Cc1cccc(N2CCC3(CCCN(C(=O)Cc4cccnc4)C3)C2)n1 (configuration not stated)	0.824%
CCn1c(CC2CCN(C(=O)c3cc(C(C)C)nn3C)CC2)n[nH]c1=O	-58.5%
CCCC(=O)Nc1ccc(CC(=O)N(C)CCc2cn[nH]c2)cc1	4.84%
COCCCC1CCN([C@@H]2c3ccccc3C3(CCNCC3)[C@H]2O)CC1	-4.67%
Cn1ccnc1-c1cn(CCCc2csc(N)n2)nn1	0.963%
CCN(CC)CCn1cnc(-c2ccccc2)c1-c1cnn(CC)c1	3.37%
CCCc1cnc(C)nc1N1CCC(Cn2cc(C(C)O)nn2)CC1 (configuration not stated)	1.92%
CCOCCC(=O)N1CCCCC1CCn1cccn1 (configuration not stated)	-0.168%
CCOCC1CCN(C(=O)C(c2cccc(F)c2)N(C)C)CC1 (configuration not stated)	-4.57%
N#Cc1cccc(N2CCC(CO)(CCOc3ccccc3)CC2)n1	-42.8%
CCOC(=O)CC1CCCCN1C(=O)c1cc(C)on1 (configuration not stated)	5.53%

SMILES	cytotoxicity at 10 µM
COCCCN1CC2(CCCN(CCn3cc(Cl)cn3)C2)CCC1=O (configuration not stated)	5.97%
COC(=O)c1cccc(C(=O)N2CCCCC2CCn2ccnc2C)c1 (configuration not stated)	14.5%
CN(Cc1ccsc1)C(=O)CN1CCCC(Cn2cncn2)C1 (configuration not stated)	-11.3%
Cc1csc(C2CCCCN2C(=O)c2cc(C)n(C)n2)n1 (configuration not stated)	-17.9%
Cc1ccc(-c2cc(CNC(=O)N3CCC(N(C)C)CC3)on2)cc1	-10.8%
Cc1cc(NC(=O)CNC2CCc3ncnn3C2)no1 (configuration not stated)	-6.73%
Nc1cc2c(nn1)CCN(C(=O)C1CCc3ccccc31)C2 (configuration not stated)	-6.58%
Cc1cnn(CCNCC(O)COc2ccc3ccccc3c2)c1 (configuration not stated)	-6.31%
Cc1cnn(CCC(=O)N2CCCN(c3nc(C)cs3)CC2)c1	-4.05%
COc1ccc(OC)c(C(O)CNC(=O)Nc2cccnc2OC)c1 (configuration not stated)	-22.4%
CCc1nc(CN(C(C)=O)C2CCN(CC3CCOCC3)C2)no1 (configuration not stated)	-3.84%
Cc1nc(C)n(CC2CCCN2CCOc2ccccc2C#N)n1 (configuration not stated)	-4.17%
Cn1cc(CC(=O)N2CCCC(n3cncn3)C2)cn1 (configuration not stated)	-3.54%
O=C(NCc1ccccc1-n1cccn1)N1CCC(N2CCCC2)C1 (configuration not stated)	-0.554%
Cc1nn(-c2ccccc2)nc1C(=O)N1CCCC(n2cccn2)C1 (configuration not stated)	-9.53%
CC(Cn1ccnc1)NC(=O)NCc1cccnc1OC1CCCC1 (configuration not stated)	-13.3%
CCc1nc(C2CCCN2C(=O)c2cc(Cl)c[nH]2)no1 (configuration not stated)	-12.2%
O=C(Nc1ccccc1)N1CCN(Cc2noc(C3CC3)n2)CC1	2.82%
N#Cc1cnn(-c2ccc(C(=O)N(C3CCCCC3)C3CC3)cc2)c1N	-2.54%
COc1ccc(Cl)cc1CC(=O)N1CCN(CC(C)O)CC1 (configuration not stated)	-17.1%
O=C(COCc1ccccc1Cl)N1CCCC(n2ccnc2)C1 (configuration not stated)	-25.1%

SMILES	cytotoxicity at 10 µM
O=C(c1sccc1C1CC1)N1CCN(Cc2cscn2)CC1	1.97%
Cc1nc(CN(C)C2CCN(Cc3cccc(F)c3)C2)no1 (configuration not stated)	-15%
Cc1nnc(NC(=O)CN2CCOC(Cn3cccn3)C2)s1 (configuration not stated)	-7.44%
Cc1nc2ccccc2nc1CN1CCCCC1Cn1cccn1 (configuration not stated)	3.94%
CC(C)S(=O)(=O)C(C)C(=O)NCc1cccc(N2CCCCC2=O)c1 (configuration not stated)	-7.91%
Cc1cc(NC(=O)CN2CCN(c3nccs3)C(C)C2)n(C)n1 (configuration not stated)	-4.2%
C[C@H]1CN2C[C@H](O)CC2CN1Cc1ccc2nccnc2c1 (some centres not stated)	-1.23%
Cc1cc(Nc2ccccn2)nc(C2CCCN(CCO)C2)n1 (configuration not stated)	1.26%
Cn1cc(N2C(=O)CC[C@@H]3[C@H]2CCN3CCc2ccccc2)cn1	15.6%
O=C(N1CCCO1)[C@@]12CCO[C@@H]1CCN(Cc1cccnc1)C2	-4.26%
c1cncc(CN2CCC3(COCCN(C4CCOCC4)C3)C2)c1 (configuration not stated)	1.46%
COCCn1cc2c(n1)C(CNCc1cccc(OC)c1)OCC2 (configuration not stated)	-4.52%
CCN1CCN(C)C2(CCN(Cc3ccsc3)CC2)C1=O	0.317%
CCOC1COC2(CCN(Cc3ccc(C)cc3)CC2)C1 (configuration not stated)	-8.28%
COc1cc(CNCCn2ccnc2)cc2c1OCO2	5.17%
Cc1ccc(C(=O)N2CCn3cc(CN4CCCCC4)nc3C2)o1	4.75%
Cc1noc([C@@]23CCO[C@@H]2CCN(CC2CCOCC2)C3)n1	-2.1%
Cc1cnc(N2C[C@@H]3C[C@H](C(=O)N(C)C)[C@H](C2)O3)nc1	-2.47%
COc1ccc(CN2C[C@@H]3C(CC(=O)N4CCCC4)[C@@H]3C2)cc1 (some centres not stated)	-13.8%
